The values that follow come from ChEMBL document CHEMBL1148939, “Montacin and cis-montacin, two new cytotoxic monotetrahydrofuran annonaceous acetogenins from Annona montana” (2004).

Converted amounts (≈) assume the structure as drawn.

Assay [1] concerns SK-MEL-2. Description: Cytotoxicity against human SK-MEL-2 cells after 3 days by SRB assay in presence of Ca2+. Type of assay: functional. The settings on record: SK-MEL-2, 72 h, read-out: ED50 (the source's name). The method, boiled down:
(§1)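 This is the 3-day SRB growth assay in RPMI-1640 with 10% FBS and 25 mM HEPES, with CaCl2 added to the bioassay as the Ca2+ source. Trypsinized cells were seeded at 1500-7500 per well with DMSO-diluted compound, then fixed with cold TCA, stained with 0.4% SRB and read at 562 nm. ED50 is the concentration causing 50% growth reduction.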
In general terms: Sulforhodamine B stains cellular protein and so reports cell mass.

Assay [2] deals with KB. Description: Cytotoxicity against human vincristine-resistant KB cells after 3 days by SRB assay. Type of assay: functional. The settings on record: 72 h, read-out: ED50 (the source's name). The method, boiled down:
(§2)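 Cells were grown in RPMI-1640 with 25 mM HEPES, 0.25% NaHCO3, 10% FBS and kanamycin. Freshly trypsinized cells were seeded at 1500-7500 per well with compound from a DMSO-diluted stock and cultured for 3 days. Attached cells were fixed with cold 50% TCA, stained with 0.4% SRB, and the solubilized dye was read at 562 nm. ED50 is the concentration giving 50% growth reduction over 3 days.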

Assay [3] concerns 1A9. Description: Cytotoxicity against human 1A9 cells after 3 days by SRB assay in presence of Ca2+. It counts as functional. The conditions noted are these: 1A9, 72 h, read-out: ED50 (the source's name). The method, boiled down:
as §1

Assay [4] has as its system MCF7. Description: Cytotoxicity against human MCF7 cells after 3 days by SRB assay in presence of Ca2+. Type of assay: functional. The conditions noted are these: MCF7, 72 h, read-out: ED50 (the source's name). The method, boiled down:
as §1

Assay [5] deals with KB. Description: Cytotoxicity against human KB cells after 3 days by SRB assay in presence of Ca2+. The settings on record: 72 h, read-out: ED50 (the source's name). Type of assay: functional. The method, boiled down: as §1
A short description of assay [6]: Cytotoxicity against human U87MG cells after 3 days by SRB assay in presence of Ca2+. Type of assay: functional, U-87MG ATCC. The settings on record: U-87 MG, 72 h, read-out: ED50 (the source's name).
Assay [7] has as its system 1A9/ptx-10. Description: Cytotoxicity against human 1A9/PTX10 cells after 6 days by SRB assay. The settings on record: 1A9/ptx-10, 144 h, read-out: ED50 (the source's name). It counts as functional. The method, boiled down:
(§3)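 Parent 1A9 ovarian cells or the PTX10 subline (mutated β-tubulin) were grown in RPMI-1640 with 25 mM HEPES, 0.25% NaHCO3, 10% FBS and kanamycin. Freshly trypsinized cells were seeded at 1500-7500 per well with DMSO-diluted compound, cultured for 6 days, and evaluated by SRB staining. Activity was expressed as ED50.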

The test system of assay [8] is KB. Description: Cytotoxicity against human vincristine-resistant KB cells after 3 days by SRB assay in presence of Ca2+. The conditions noted are these: 72 h, read-out: ED50 (the source's name). It counts as functional. Put shortly: as §1
In assay [9] the test system is PC-3. Description: Cytotoxicity against human PC3 cells after 3 days by SRB assay in presence of Ca2+. It counts as functional. The conditions noted are these: PC-3, 72 h, read-out: ED50 (the source's name). The method, boiled down: as §1
The test system of assay [10] is SK-MEL-2. Description: Cytotoxicity against human SK-MEL-2 cells after 3 days by SRB assay. It counts as functional. The settings on record: SK-MEL-2, 72 h, read-out: ED50 (the source's name). Put shortly: as §2
Assay [11] deals with KB. Description: Cytotoxicity against human KB cells after 3 days by SRB assay. It counts as functional. The conditions noted are these: 72 h, read-out: ED50 (the source's name). Put shortly:
as §2

Assay [12] deals with 1A9/ptx-10. Description: Cytotoxicity against human 1A9/PTX10 cells after 6 days by SRB assay in presence of Ca2+. It counts as functional. The settings on record: 1A9/ptx-10, 144 h, read-out: ED50 (the source's name). The method, boiled down: (§4)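 1A9 ovarian cells or the β-tubulin-mutant PTX10 subline were grown in RPMI-1640 with 10% FBS and 25 mM HEPES. CaCl2 was included in the bioassay as the Ca2+ source. Cells were seeded at 1500-7500 per well with DMSO-diluted compound and cultured for 6 days before SRB staining. The read-out was ED50.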

Assay [13] relates to MCF7. Description: Cytotoxicity against human MCF7 cells after 3 days by SRB assay. Type of assay: functional. The conditions noted are these: MCF7, 72 h, read-out: ED50 (the source's name). Put shortly: as §2
Assay [14] in a line: Cytotoxicity against human CAKI cells after 3 days by SRB assay in presence of Ca2+. Type of assay: functional. The conditions noted are these: 72 h, read-out: ED50 (the source's name). The method, boiled down: as §1
The nature of assay [15]: Cytotoxicity against human U87MG cells after 3 days by SRB assay. Type of assay: functional, U-87MG ATCC. The conditions noted are these: U-87 MG, 72 h, read-out: ED50 (the source's name).
Assay [16] concerns 1A9/ptx-10. Description: Cytotoxicity against human 1A9/PTX10 cells after 3 days by SRB assay. Type of assay: functional. The conditions noted are these: 1A9/ptx-10, 72 h, read-out: ED50 (the source's name). Put shortly: as §2
The nature of assay [17]: Cytotoxicity against human CAKI cells after 3 days by SRB assay. It counts as functional. The settings on record: 72 h, read-out: ED50 (the source's name). Put shortly: as §2
Assay [18] deals with HCT-8. Description: Cytotoxicity against human HCT8 cells after 3 days by SRB assay. The settings on record: HCT-8, 72 h, read-out: ED50 (the source's name). It counts as functional. The method, boiled down:
as §2

In assay [19] the test system is 1A9. Description: Cytotoxicity against human 1A9 cells after 6 days by SRB assay. The settings on record: 1A9, 144 h, read-out: ED50 (the source's name). It counts as functional. The method, boiled down:
as §3

In assay [20] the test system is HCT-8. Description: Cytotoxicity against human HCT8 cells after 3 days by SRB assay in presence of Ca2+. Type of assay: functional. The conditions noted are these: HCT-8, 72 h, read-out: ED50 (the source's name). The method, boiled down:
as §1

The subject of assay [21] is 1A9. Description: Cytotoxicity against human 1A9 cells after 6 days by SRB assay in presence of Ca2+. The conditions noted are these: 1A9, 144 h, read-out: ED50 (the source's name). It counts as functional. Put shortly:
as §4

The subject of assay [22] is 1A9/ptx-10. Description: Cytotoxicity against human 1A9/PTX10 cells after 3 days by SRB assay in presence of Ca2+. Type of assay: functional. The settings on record: 1A9/ptx-10, 72 h, read-out: ED50 (the source's name). Put shortly:
as §1

Assay [23] has as its system 1A9. Description: Cytotoxicity against human 1A9 cells after 3 days by SRB assay. The conditions noted are these: 1A9, 72 h, read-out: ED50 (the source's name). Type of assay: functional. The method, boiled down:
as §2

Assay [24] concerns A549. Description: Cytotoxicity against human A549 cells after 3 days by SRB assay in presence of Ca2+. It counts as functional. The conditions noted are these: A549, 72 h, read-out: ED50 (the source's name). The method, boiled down: as §1
In assay [25] the test system is A549. Description: Cytotoxicity against human A549 cells after 3 days by SRB assay. The conditions noted are these: A549, 72 h, read-out: ED50 (the source's name). It counts as functional. The method, boiled down: as §2
Assay [26] relates to PC-3. Description: Cytotoxicity against human PC3 cells after 3 days by SRB assay. It counts as functional. The conditions noted are these: PC-3, 72 h, read-out: ED50 (the source's name). The method, boiled down: as §2

For the compound `CCCCCCC[C@H](O)[C@@H]1CC[C@@H]([C@@H](O)CCCCCCCCCC[C@H](O)CC(=O)CC[C@@H](O)CC2=C[C@H](C)OC2=O)O1` [MONTACIN], the EC50 was 13.3 µg/mL with SK-MEL-2 [1]; > 20 µg/mL in the assay on KB [2]; 6.7 µg/mL with 1A9 [3]; 5.5 µg/mL with MCF7 [4]; 9.1 µg/mL in the assay with KB [5]; 14.2 µg/mL in assay [6]. For the same compound, the EC50 in the assay on 1A9/ptx-10 [7] was determined as 7.9 µg/mL (≈ 12.9 µM); in the assay on KB [8] it was 13.9 µg/mL; in the assay with PC-3 [9], 14.2 µg/mL; in the assay on SK-MEL-2 [10] it was 11.2 µg/mL (≈ 18.3 µM); with KB [11], 16.6 µg/mL (≈ 27.2 µM); in the assay with 1A9/ptx-10 [12], 2.8 µg/mL. The EC50 in the assay on MCF7 [13] is 10 µg/mL (≈ 16.4 µM); in assay [14], 14.2 µg/mL; in assay [15] it was > 20 µg/mL; in the assay on 1A9/ptx-10 [16], > 10 µg/mL; in assay [17], > 20 µg/mL; in the assay on HCT-8 [18], 16.5 µg/mL (≈ 27 µM). Further, the EC50 in the assay on 1A9 [19] is 6.7 µg/mL (≈ 11 µM); in the assay on HCT-8 [20], 12.3 µg/mL; in the assay with 1A9 [21], 4.5 µg/mL; in the assay with 1A9/ptx-10 [22] it was 7.5 µg/mL; in the assay on 1A9 [23], > 10 µg/mL; in the assay on A549 [24] it was 7.4 µg/mL. The EC50 in the assay with A549 [25] is 12.9 µg/mL (≈ 21.1 µM); with PC-3 [26], > 20 µg/mL.
Take `CCCCCCC[C@@H](O)[C@H]1CC[C@@H]([C@@H](O)CCCCCCCCCC[C@@H](O)CC(=O)CC[C@@H](O)CC2=C[C@H](C)OC2=O)O1`: the EC50 amounted to 13.4 µg/mL (≈ 21.9 µM) in the assay on KB [2]; 2 µg/mL with 1A9 [3]; 6.4 µg/mL in the assay on MCF7 [4]; 8.2 µg/mL in the assay on KB [5]; 14.3 µg/mL in [6]; 1.8 µg/mL (≈ 2.95 µM) in the assay on 1A9/ptx-10 [7]. The EC50 in the assay with KB [8] stood at 13.8 µg/mL; in the assay with PC-3 [9], 12.1 µg/mL; with KB [11] it was 7.7 µg/mL (≈ 12.6 µM); in the assay with 1A9/ptx-10 [12], 0.11 µg/mL; with MCF7 [13], 6.7 µg/mL (≈ 11 µM); in assay [15], 15 µg/mL (≈ 24.6 µM). In addition, the EC50 in the assay with 1A9/ptx-10 [16] was determined as 5.9 µg/mL (≈ 9.66 µM); with HCT-8 [18] it was 12.9 µg/mL (≈ 21.1 µM); in the assay on 1A9 [19] it was 0.54 µg/mL (≈ 0.884 µM); in the assay with HCT-8 [20], 11.7 µg/mL; with 1A9 [21] it was 0.13 µg/mL; in the assay with 1A9/ptx-10 [22], 5.3 µg/mL. The EC50 amounted to 3.6 µg/mL (≈ 5.89 µM) in the assay with 1A9 [23], 5.5 µg/mL with A549 [24], 6 µg/mL (≈ 9.82 µM) in the assay on A549 [25] and 11.9 µg/mL (≈ 19.5 µM) in the assay on PC-3 [26].
